pIC50: −log10 of the molar value. Activity calls are given as the source filed them. The rule behind the calls is not given here.
Key:
[1] = Metal chelating activity assessed as compound-Cu2+ complex stoichiometry ratio of […] after 1 hr by Job's plot analysis
[2] = Stability of compound in presence of Fe3+ at 100 uM measured after 1 hr by RP-HPLC analysis; assay type: physicochemical
In short: (§1)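 Compound (100 µM) incubated at 37 °C for 1 h with one of: ROS species (1 mM), NO solution (1 mM), GSH (200 µM), CuCl₂ (10 µM) or FeCl₃ (10 µM). Percent decomposed was determined by RP-HPLC (ODS column, 0.1% TFA water/methanol gradient, 1 mL/min, 256 nm).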

[3] = Stability of compound in presence of GSH at 100 uM measured after 1 hr by RP-HPLC analysis; assay type: physicochemical; in short: as §1
[4] = Metal chelating activity assessed as compound-Cu2+ complex formation by measuring intracellular HO level in human SW1990 cells at 10 uM measured after 1 hr in presence of CuCl2 by HO probe based confocal laser scanning microscopic analysis; assay type: cell-based
In short: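 SW1990 cells at 80% confluence were loaded with 20 µM HO· probe at 37 °C for 30 min and rinsed. They then received 50 µM CuCl₂, followed by 10 µM compound for 1 h. For the scavenger arm, 1 mM tempol was given for 30 min before CuCl₂. CLSM imaging at λex 570 / λem 650 nm gave mean intensity; n = 3.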

[5] = Prodrug activation in NO at 100 uM measured after 1 hr by RP-HPLC analysis; in short: as §1
[6] = Stability of compound in pH 5 PBS buffer assessed as parent compound remaining measured after 24 hrs by RP-HPLC analysis; assay type: physicochemical; conditions: read-out: Stabilty
In short: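 Compound (1 µM) stirred at 37 °C either in PBS (pH 5.0, 7.4 or 10.0) containing 5% DMSO or in DMEM with 10% FBS. Aliquots were analysed by RP-HPLC (0.1% TFA water/methanol gradient, 256 nm) for remaining intact compound, up to 24 h.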

SW1990 [7] = test: Cytotoxicity against human SW1990 cells assessed as reduction in cell viability at 10 to 20 uM measured after 48 hrs in presence of NO scavenger Carboxyl-PTIO by MTT assay; assay type: functional, cell-based; conditions: dose 10-20 µM
In short: (§2)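 SW1990 cells pretreated 1 h at 37 °C with 20 mM NAC or 50 µM carboxy-PTIO, then treated 48 h with compound at 10 or 20 µM. Percent cell death by MTT (A490). Mean ± SD, n = 3.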

SW1990 [8] = test: Antitumor activity against human SW1990 cells xenografted in Balb/c nude mouse assessed as tumor growth inhibition at 20 mg/kg, iv administered every 3 days measured after 21 days relative to control; assay type: functional; conditions: 504 h, time 21 day, read-out: TGI
In short: (§3)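 Male BALB/c nude mice, 3–5 weeks old, given 1 × 10⁷ SW1990 cells subcutaneously; when tumors reached about 65 mm³, randomised to groups of eight. Saline vehicle control, dosing intravenously every three days. Tumor size monitored every two days for three weeks; tumors dissected at sacrifice on day 21, volume = d² × D/2 (d smallest, D largest diameter). Mean ± SD.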

[9] = Metal chelating activity assessed as compound-Cu2+ complex formation by measuring change in wavelength at 50 uM measured after 40 mins in presence of H2O2 by UV spectrophotometric method
In short: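 Compound at 50 µM final in PBS (10 mM, pH 7.4) with 50 µM CuCl₂ and H₂O₂ (500 µM, 10 eq.). UV spectrum tracked over 40 min at room temperature, following peaks at 240, 382 and 210 nm.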

SW1990 [10] = test: Antitumor activity against human SW1990 cells xenografted in Balb/c nude mouse assessed as tumor size at 20 mg/kg, iv administered every 3 days measured after 21 days (reference value: 1.23 +/- 0.25 cm3); assay type: functional; conditions: time 21 day; in short: as §3
SW1990 [11] = test: Induction of apoptosis in human SW1990 cells at 8 to 12 uM measured after 24 hrs by Annexin V-FITC/propidium iodide staining based flow cytometry; assay type: functional, cell-based; conditions: dose 8-12 µM
In short: (§4)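 SW1990 cells seeded 5 × 10⁵ per well and grown 24 h, then treated 24 h at 8 or 12 µM. Optional 1 h pretreatment with 20 mM NAC or 50 µM carboxyl-PTIO before 12 µM treatment. Cells stained with annexin V-FITC 15 min and PI 5 min at room temperature in the dark, then analysed by flow cytometry. Mean ± SD, n = 3.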

PANC-1 = test: Cytotoxicity against human PANC-1 cells assessed as reduction in cell viability measured after 48 hrs in presence of FeCl3 by MTT assay; assay type: functional, cell-based; conditions: PANC-1, 48 h
In short: (§5)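 Cells seeded 6 × 10⁴ per well, cultured 24 h at 37 °C under 5% CO₂, then exposed to compound for 48 h, with or without 50 µM CuCl₂ or FeCl₃ co-incubation. MTT added for 4 h at 37 °C, formazan dissolved in DMSO, A490 read. IC50 reported as mean (SD), n = 3.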

[12] = Prodrug activation in OH at 100 uM measured after 1 hr by RP-HPLC analysis; in short: as §1
SW1990 [13] = test: Cytotoxicity against human SW1990 cells assessed as reduction in cell viability measured after 48 hrs by MTT assay; assay type: functional, cell-based; conditions: SW1990, 48 h; in short: as §5
SW1990 [14] = test: Cytotoxicity against human SW1990 cells assessed as reduction in cell viability at 10 to 20 uM measured after 48 hrs in presence of ROS quencher NAC by MTT assay; assay type: functional, cell-based; conditions: dose 10-20 µM; in short: as §2
SW1990 [15] = test: Induction of apoptosis in human SW1990 cells assessed as increase in cleaved caspase-3 expression at 8 to 12 uM measured after 24 hrs by Western blot analysis; assay type: functional, cell-based; conditions: dose 8-12 µM
In short: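 SW1990 cells seeded 5 × 10⁵ per well and grown 24 h at 37 °C, then treated 24 h. Lysates quantified by BCA, resolved by SDS-PAGE and transferred to nitrocellulose. Blocked in 5% milk, probed overnight at 4 °C for cleaved caspase-3, cleaved caspase-9, Bax and Bcl-2, then HRP secondary 2 h. ECL detection.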

SW1990 [16] = test: Induction of mitochondrial membrane potential loss in human SW1990 cells at 8 to 12 uM measured after 24 hrs by JC1 staining based flow cytometry; assay type: functional, cell-based; conditions: dose 8-12 µM
In short: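 SW1990 cells seeded at 5 × 10⁵ per well, grown 24 h, then exposed to compound for 24 h. Stained with JC-1 per kit instructions. Flow cytometry gave the percentage of cells with healthy or collapsed mitochondrial membrane potential. Mean ± SD, n = 3.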

SW1990 [17] = test: Induction of apoptosis in human SW1990 cells at 12 uM measured after 24 hrs in presence of NO scavenger Carboxyl-PTIO by Annexin V-FITC/propidium iodide staining based flow cytometry; assay type: functional, cell-based; in short: as §4
SW1990 [18] = test: Cytotoxicity against human SW1990 cells assessed as reduction in cell viability measured after 48 hrs in presence of 10 to 50 uM Cu2+ by MTT assay; assay type: functional, cell-based; conditions: dose 10-50 µM

Ratio [1]: 0.64
Stabilty [2]: Stable
Stabilty [3]: Stable
Drug metabolism [5]: Metabolite_Notdetected
remaining at 24 h [6]: > 80%
Activity [9]: 210 nm
Drug metabolism [12]: Metabolite_Notdetected
Compound: O=C(NCCCOc1no[n+]([O-])c1S(=O)(=O)c1ccccc1)c1ccc2cccc(OCc3ccc(B(O)O)cc3)c2n1
Activity [4]: Active
Activity (SW1990 [7]): inactive
inhibition in vivo at 20 mg/kg (SW1990 [8]): 61.8%
Activity (SW1990 [10]): 0.47 cm3
Activity (SW1990 [11]): Active
pIC50 (PANC-1): 4.76
pIC50 (SW1990 [13]): 5.05
Activity (SW1990 [14]): inactive
Activity (SW1990 [15]): Active
Activity (SW1990 [16]): Active
Activity (SW1990 [17]): inactive
Activity (SW1990 [18]): Dose-dependent effect
